Measured values as given in ChEMBL document CHEMBL1153506, “Design, synthesis, and discovery of novel non-peptide inhibitor of Caspase-3 using ligand based and structure based virtual screening approach” (Bioorg Med Chem, 2009).
Active and inactive are the calls of the source. No cut-off for these calls is given here.

Legend:
SK-N-SH [1] = test: Induction of apoptosis in human SK-N-SH cells at 0.5 to 5 uM by fluorescence assay; assay type: functional, cell-based
Procedure, shortened: (§1)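 Human SK-N-SH neuroblastoma cells exposed to the test agent at 0.5–5 µM. Apoptosis was read as caspase-3 activity by fluorescence intensity, scanned around 420–430 nm. Values are slopes averaged from 5 experiments, each run in duplicate.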

SK-N-SH [2] = test: Induction of apoptosis in human SK-N-SH cells assessed as caspase 3 activity at 1 uM by fluorescence assay; assay type: functional, cell-based; procedure, shortened: as §1
SK-N-SH [3] = test: Induction of apoptosis in human SK-N-SH cells assessed as caspase 3 activity at 5 uM by fluorescence assay; assay type: functional, cell-based; procedure, shortened: as §1
Caspase-3 (Homo sapiens) [4] = target: T1, Caspase-3 (Homo sapiens) (UniProt P42574); test: Inhibition of caspase 3 in human SK-N-SH cells assessed as accumulation of fluorogenic 7-amino-4-methyl coumarin at 10 uM by fluorometric assay; assay type: cell-based
T1 sequence (whole entry): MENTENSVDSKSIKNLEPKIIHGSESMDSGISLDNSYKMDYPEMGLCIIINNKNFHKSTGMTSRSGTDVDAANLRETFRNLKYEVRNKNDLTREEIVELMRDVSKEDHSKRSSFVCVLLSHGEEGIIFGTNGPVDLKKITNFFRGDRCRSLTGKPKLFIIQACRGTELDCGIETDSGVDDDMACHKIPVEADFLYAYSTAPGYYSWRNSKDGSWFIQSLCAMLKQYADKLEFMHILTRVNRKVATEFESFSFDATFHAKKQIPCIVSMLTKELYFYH
Procedure, shortened: (§2)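 Kit-based caspase-3 cleavage assay, using doxorubicin-induced apoptotic SK-N-SH cell extracts as the caspase source. The inhibitor was dissolved in DMSO and serially diluted to working concentrations, and a standard inhibitor served as control. Fluorescence was recorded across 420–460 nm, and decreases in intensity were expressed relative to apoptotic control extracts.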

Caspase-3 (Homo sapiens) [5] = target: T1, Caspase-3 (Homo sapiens); test: Inhibition of caspase 3 in human SK-N-SH cells assessed as accumulation of fluorogenic 7-amino-4-methyl coumarin at 50 uM by fluorometric assay; assay type: cell-based; procedure, shortened: as §2
Caspase-3 (Homo sapiens) [6] = target: T1, Caspase-3 (Homo sapiens); test: Inhibition of caspase 3 in human SK-N-SH cells assessed as accumulation of fluorogenic 7-amino-4-methyl coumarin at 100 uM by fluorometric assay; assay type: cell-based; procedure, shortened: as §2
Caspase-3 (Homo sapiens) [7] = target: T1, Caspase-3 (Homo sapiens); test: Inhibition of caspase 3 in human SK-N-SH cells assessed as accumulation of fluorogenic 7-amino-4-methyl coumarin at 0.5 uM by fluorometric assay; assay type: cell-based; procedure, shortened: as §2
Caspase-3 (Homo sapiens) [8] = target: T1, Caspase-3 (Homo sapiens); test: Inhibition of caspase 3 in human SK-N-SH cells assessed as accumulation of fluorogenic 7-amino-4-methyl coumarin at 1 mM by fluorometric assay; assay type: cell-based; procedure, shortened: as §2
Caspase-3 (Homo sapiens) [9] = target: T1, Caspase-3 (Homo sapiens); test: Inhibition of caspase 3 in human SK-N-SH cells assessed as accumulation of fluorogenic 7-amino-4-methyl coumarin at 5 mM by fluorometric assay; assay type: cell-based; procedure, shortened: as §2
SK-N-SH [10] = test: Inhibition of apoptosis in human SK-N-SH cells assessed as maximum fluorescence intensity at 440 nm treated at 0.5 uM by fluorescence assay; assay type: functional, cell-based; procedure, shortened: as §2
Caspase-3 (Homo sapiens) [11] = target: T1, Caspase-3 (Homo sapiens); test: Inhibition of caspase 3 in human SK-N-SH cells assessed as decrease in fluorescence intensity-associated with accumulation of fluorogenic 7-amino-4-methyl coumarin at 5 mM by fluorometric assay relative to control; assay type: cell-based; design: scale not given: the % may be the effect or the level left; procedure, shortened: as §2
Caspase-7 (Homo sapiens) = target: T2, Caspase-7 (Homo sapiens) (UniProt P55210); test: Inhibition of caspase 7 in human SK-N-SH cells assessed as accumulation of fluorogenic 7-amino-4-methyl coumarin by fluorometric assay; assay type: cell-based
T2 sequence (whole entry): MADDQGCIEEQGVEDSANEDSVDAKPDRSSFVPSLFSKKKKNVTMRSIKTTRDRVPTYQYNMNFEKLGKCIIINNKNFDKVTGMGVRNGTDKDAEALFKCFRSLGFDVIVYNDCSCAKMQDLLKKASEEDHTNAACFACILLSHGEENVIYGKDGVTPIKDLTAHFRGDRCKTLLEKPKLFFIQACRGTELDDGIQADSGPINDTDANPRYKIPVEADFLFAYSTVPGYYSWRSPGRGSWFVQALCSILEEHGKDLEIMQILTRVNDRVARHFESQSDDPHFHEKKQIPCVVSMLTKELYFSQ

Caspase-3 = target: T3, Caspase-3 (Homo sapiens, UniProt P42574); test: Inhibition of caspase 3 in human SK-N-SH cells assessed as accumulation of fluorogenic 7-amino-4-methyl coumarin by fluorometric assay; assay type: cell-based
T3 sequence (P42574 whole entry): T1 sequence (whole entry)

Compound	Activity (SK-N-SH [1])	Activity (SK-N-SH [2])	Activity (SK-N-SH [3])	Activity (Caspase-3 (Homo sapiens) [4])	Activity (Caspase-3 (Homo sapiens) [5])	Activity (Caspase-3 (Homo sapiens) [6])	Activity (Caspase-3 (Homo sapiens) [7])	Activity (Caspase-3 (Homo sapiens) [8])	Activity (Caspase-3 (Homo sapiens) [9])	Activity (SK-N-SH [10])	Activity (Caspase-3 (Homo sapiens) [11])	Activity (Caspase-7 (Homo sapiens))	IC50 (Caspase-3)
COc1cccc2c1C(=O)c1c(O)c3c(c(O)c1C2=O)C[C@@](O)(C(=O)CO)C[C@@H]3O[C@H]1C[C@H](N)[C@H](O)[C@H](C)O1	Active	Active	Active	–	–	–	–	–	–	–	–	–	–
O=C(NCCCN1CCN(Cc2c(F)cccc2Cl)CC1)c1ccc(Cl)c(Cl)c1	–	–	inactive	inactive	inactive	inactive	Active	Active	Active	Active	50%	inactive	–
O=C1Nc2ccc(S(=O)(=O)N3CCCC3CNc3ccccc3)cc2C1=O (centres undefined)	–	–	–	–	–	–	–	–	–	–	–	–	31 nM
